Laboratory results taken from ChEMBL document CHEMBL1153856, “Synthesis and spectral characterization of a new class of N-(N-methylpiperazinoacetyl)-2,6-diarylpiperidin-4-ones: antimicrobial, analgesic and antipyretic studies” (2009).

Columns and labels:
Type in all cases: functional
Rattus norvegicus [1] = test: Antipyretic activity against brewer's yeast-induced hyperthermia in Wistar rat assessed as change in rectal temperature at 5 mg/kg, po after 120 mins
Outline: (§1)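 Wistar rats of both sexes, 200–250 g, received brewer's yeast in normal saline sc. Rectal temperature was taken with a digital thermometer (precision 0.1 °C). At 18 h, rats whose temperature had risen 0.3–0.5 °C were selected. Test compounds (30 or 60 mg/kg) or indomethacin (5 mg/kg) were given orally in 1% CMC; controls received vehicle only. Temperature was measured at 30, 60, 90, 120 and 150 min, mean ± SEM.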

Rattus norvegicus [2] = test: Antipyretic activity against brewer's yeast-induced hyperthermia in Wistar rat assessed as change in rectal temperature at 5 mg/kg, po after 60 mins; outline: as §1
Rattus norvegicus [3] = test: Antipyretic activity against brewer's yeast-induced hyperthermia in Wistar rat assessed as change in rectal temperature at 5 mg/kg, po after 150 mins; outline: as §1
Rattus norvegicus [4] = test: Antipyretic activity against brewer's yeast-induced hyperthermia in Wistar rat assessed as change in rectal temperature at 5 mg/kg, po after 90 mins; outline: as §1
Rattus norvegicus [5] = test: Antipyretic activity against brewer's yeast-induced hyperthermia in Wistar rat assessed as change in rectal temperature at 5 mg/kg, po after 30 mins; outline: as §1

SMILES: COc1ccc2c(c1)c(CC(=O)O)c(C)n2C(=O)c1ccc(Cl)cc1 [INDOMETHACIN]
- Activity (Rattus norvegicus [1]): 37.7 °C
- Activity (Rattus norvegicus [2]): 37.9 °C
- Activity (Rattus norvegicus [3]): 37.5 °C
- Activity (Rattus norvegicus [4]): 37.8 °C
- Activity (Rattus norvegicus [5]): 38.1 °C
